Source: paper PMC4263960 (Pediatric blood & cancer, 2013)
Like-named read-outs stand apart in the source and are kept apart here.

Columns and labels:
COG-LL-317 cell line = experiment: DIMSCAN in vitro cytotoxicity testing, COG-LL-317; type: cell-based
How it was run: (§1)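 Test compound incubated with cells of a 24-line pediatric cancer panel for 96 h at 0.1 nM to 1 μM, then assessed by DIMSCAN. Relative IC50 (rIC50) derived per line. Panel comparison value is the panel rIC50 divided by the rIC50 of each cell line.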

[1] = system: MLL-7 tertiary infant precursor B-ALL xenograft; experiment: PPTP in vivo xenograft testing, MLL-7; parameters: species or system mice
[2] = system: OS-9 osteosarcoma xenograft; experiment: PPTP in vivo xenograft testing, OS-9; parameters: species or system mice
[3] = system: BT-28 medulloblastoma xenograft; experiment: PPTP in vivo xenograft testing, BT-28; parameters: species or system mice
Kasumi-1 cell line = experiment: DIMSCAN in vitro cytotoxicity testing, Kasumi-1; type: cell-based
How it was run: as §1

RS4;11 cell line = experiment: DIMSCAN in vitro cytotoxicity testing, RS4; type: cell-based
How it was run: as §1

[4] = Human pharmacokinetics of eribulin; type: in vivo, humans; conditions: plasma, intravenous, 1.4 mg/m2
[5] = system: ALL-31 tertiary T-cell ALL xenograft; experiment: PPTP in vivo xenograft testing, ALL-31; parameters: species or system mice
[6] = Tolerability in xenograft-bearing mice; type: in vivo
KT-10 Wilms xenograft = experiment: PPTP in vivo xenograft testing, KT-10; parameters: species or system mice
[7] = cited from earlier work
NB-1643 cell line = experiment: DIMSCAN in vitro cytotoxicity testing, NB-1643; type: cell-based
How it was run: as §1

SJ-GBM2 cell line = experiment: DIMSCAN in vitro cytotoxicity testing, SJ-GBM2; type: cell-based
How it was run: as §1

[8] = system: Rh30R ALV rhabdomyosarcoma xenograft; experiment: PPTP in vivo xenograft testing, Rh30R; parameters: species or system mice
[9] = system: Rh10 ALV rhabdomyosarcoma xenograft; experiment: PPTP in vivo xenograft testing, Rh10; parameters: species or system mice
[10] = intravenous dose of 2 mg/kg; different mouse strain; cited from earlier work
[11] = system: ALL-17 ALL B-precursor xenograft; experiment: PPTP in vivo xenograft testing, ALL-17; parameters: species or system mice
Rh41 cell line = experiment: DIMSCAN in vitro cytotoxicity testing, Rh41; type: cell-based
How it was run: as §1

[12] = system: Rh18 EMB rhabdomyosarcoma xenograft; experiment: PPTP in vivo xenograft testing, Rh18; parameters: species or system mice
Rh18 cell line = experiment: DIMSCAN in vitro cytotoxicity testing, Rh18; type: cell-based
How it was run: as §1

CHLA-10 cell line = experiment: DIMSCAN in vitro cytotoxicity testing, CHLA-10; type: cell-based
How it was run: as §1

[13] = system: D645 glioblastoma xenograft; experiment: PPTP in vivo xenograft testing, D645; parameters: species or system mice
[14] = system: OS-33 osteosarcoma xenograft; experiment: PPTP in vivo xenograft testing, OS-33; parameters: species or system mice
[15] = 1.5 mg/kg IP Q4Dx3 repeated at Day 21
[16] = 1 mg/kg IP Q4Dx3 repeated at Day 21

Structure (SMILES): C=C1C[C@@H]2CC[C@@]34C[C@H]5O[C@H]6[C@@H](O3)[C@H]3O[C@H](CC[C@@H]3O[C@H]6[C@H]5O4)CC(=O)C[C@@H]3[C@@H](OC)[C@@H](C[C@H](O)CN)O[C@H]3C[C@H]3O[C@@H](CC[C@@H]1O2)C[C@@H](C)C3=C [Eribulin]
- IC50 (COG-LL-317 cell line; 96 h, read-out: rIC50): < 0.1 nM
- Panel rIC50/Line rIC50 (COG-LL-317 cell line; COG-LL-317): >2.74
- Relative in/out% (COG-LL-317 cell line; COG-LL-317): −99%
- Ymin % (observed) (COG-LL-317 cell line; COG-LL-317): 0.03%
- EFS activity ([1]; 1.5 mg/kg IP): High (High activity requires: (a) an EFS T/C >2; (b) a significant difference in EFS distributions, and (c) a net reduction in median tumor volume for animals in the treated group at the end of treatment as compared to at treatment initiation)
- Response activity ([1]; 1.5 mg/kg IP): High (A high level of activity is indicated by a score of 6 or more)
- EFS T/C [1, 15]: >4.7
- Median final RTV (CD45%) ([1]; CD45%, 1.5 mg/kg IP): 0.0%
- EFS activity ([2]; 1 mg/kg IP): Low (Low activity = EFS T/C <2)
- Response activity ([2]; 1 mg/kg IP): Low (low activity by a score of <2)
- T/C volume activity ([2]; 1 mg/kg IP): Low (Low activity = T/C >0.45)
- EFS T/C [2, 16]: 1.4
- Median final RTV (CD45%) [2, 16]: >4
- Time to event [2, 16]: 26.3
- Tumor volume T/C ([2]; 1 mg/kg IP, Day 21 or earlier): 0.61
- EFS activity ([3]; 1 mg/kg IP): High (High activity requires: (a) an EFS T/C >2; (b) a significant difference in EFS distributions, and (c) a net reduction in median tumor volume for animals in the treated group at the end of treatment as compared to at treatment initiation)
- Response activity ([3]; 1 mg/kg IP): Int (intermediate activity by a score of ≥2 but <6)
- T/C volume activity ([3]; 1 mg/kg IP): Int (Intermediate activity = T/C ≤0.45 but >0.15)
- EFS T/C [3, 16]: >3.3
- Median final RTV (CD45%) [3, 16]: 0.7
- Tumor volume T/C ([3]; 1 mg/kg IP, Day 21 or earlier): 0.44
- IC50 (Kasumi-1 cell line; Homo sapiens, Kasumi 1, 96 h, read-out: rIC50): 4.11 nM
- Panel rIC50/Line rIC50 (Kasumi-1 cell line; Kasumi-1): 0.07
- Relative in/out% (Kasumi-1 cell line; Kasumi-1): −86%
- Ymin % (observed) (Kasumi-1 cell line; Kasumi-1): 3.92%
- IC50 (RS4;11 cell line; Homo sapiens, RS4-11, 96 h, read-out: rIC50): < 0.1 nM
- Panel rIC50/Line rIC50 (RS4;11 cell line; RS4;11): >2.74
- Relative in/out% (RS4;11 cell line; RS4;11): −99%
- Ymin % (observed) (RS4;11 cell line; RS4;11): 0.22%
- AUC [4]: 1580 ng·h/mL
- EFS activity ([5]; 1.5 mg/kg IP): Int (Intermediate activity = criteria (a) and (b) above, but not having a net reduction in median tumor volume for treated animals at the end of the study)
- Response activity ([5]; 1.5 mg/kg IP): High (A high level of activity is indicated by a score of 6 or more)
- EFS T/C [5, 15]: >3.7
- Median final RTV (CD45%) ([5]; CD45%, 1.5 mg/kg IP): 12.9%
- toxicity rate in the treated groups ([6]; 6 of 409 treated mice, control 1 of 401): 1.5%
- MTD at 6 weeks ([6]; NOD-SCID, mouse, in vivo, ip): 1.5 mg/kg
- EFS activity (KT-10 Wilms xenograft; 1 mg/kg IP): High (High activity requires: (a) an EFS T/C >2; (b) a significant difference in EFS distributions, and (c) a net reduction in median tumor volume for animals in the treated group at the end of treatment as compared to at treatment initiation)
- Response activity (KT-10 Wilms xenograft; 1 mg/kg IP): High (A high level of activity is indicated by a score of 6 or more)
- T/C volume activity (KT-10 Wilms xenograft; 1 mg/kg IP): High (High activity = T/C ≤0.15)
- EFS T/C (KT-10 Wilms xenograft; [16]): >3.7
- Median final RTV (CD45%) (KT-10 Wilms xenograft; [16]): 0.0
- Tumor volume T/C (KT-10 Wilms xenograft; 1 mg/kg IP, Day 21 or earlier): 0.01
- systemic exposure (AUC) ([7]; humans, 1.4 mg/m^2 dose): approximately 790 ng hour/ml
- serum half-life ([7]; patients): 37.8 h
- Panel rIC50/Line rIC50 (NB-1643 cell line; NB-1643): 0.57
- Relative in/out% (NB-1643 cell line; NB-1643): −97%
- Ymin % (observed) (NB-1643 cell line; NB-1643): 0.53%
- IC50 (NB-1643 cell line; NB-1643, 96 h, read-out: rIC50): 0.47 nM
- IC50 (SJ-GBM2 cell line; 96 h, read-out: rIC50): 0.51 nM
- Panel rIC50/Line rIC50 (SJ-GBM2 cell line; SJ-GBM2): 0.53
- Relative in/out% (SJ-GBM2 cell line; SJ-GBM2): −95%
- Ymin % (observed) (SJ-GBM2 cell line; SJ-GBM2): 0.46%
- EFS activity ([8]; 1 mg/kg IP): High (High activity requires: (a) an EFS T/C >2; (b) a significant difference in EFS distributions, and (c) a net reduction in median tumor volume for animals in the treated group at the end of treatment as compared to at treatment initiation)
- Response activity ([8]; 1 mg/kg IP): High (A high level of activity is indicated by a score of 6 or more)
- T/C volume activity ([8]; 1 mg/kg IP): High (High activity = T/C ≤0.15)
- EFS T/C [8, 16]: >4.3
- Median final RTV (CD45%) [8, 16]: 0.0
- Tumor volume T/C ([8]; 1 mg/kg IP, Day 21 or earlier): 0.11
- EFS activity ([9]; 1 mg/kg IP): High (High activity requires: (a) an EFS T/C >2; (b) a significant difference in EFS distributions, and (c) a net reduction in median tumor volume for animals in the treated group at the end of treatment as compared to at treatment initiation)
- Response activity ([9]; 1 mg/kg IP): High (A high level of activity is indicated by a score of 6 or more)
- T/C volume activity ([9]; 1 mg/kg IP): High (High activity = T/C ≤0.15)
- EFS T/C [9, 16]: >3.8
- Median final RTV (CD45%) [9, 16]: 0.0
- Tumor volume T/C ([9]; 1 mg/kg IP, Day 21 or earlier): 0.08
- AUC [10]: 1,132 ng hour/ml
- EFS activity ([11]; 1.5 mg/kg IP): High (High activity requires: (a) an EFS T/C >2; (b) a significant difference in EFS distributions, and (c) a net reduction in median tumor volume for animals in the treated group at the end of treatment as compared to at treatment initiation)
- Response activity ([11]; 1.5 mg/kg IP): High (A high level of activity is indicated by a score of 6 or more)
- EFS T/C [11, 15]: >5.3
- Median final RTV (CD45%) ([11]; CD45%, 1.5 mg/kg IP): 0.0%
- IC50 (Rh41 cell line; Homo sapiens, Rh41, 96 h, read-out: rIC50): 0.14 nM
- Panel rIC50/Line rIC50 (Rh41 cell line; Rh41): 2.00
- Relative in/out% (Rh41 cell line; Rh41): −70%
- Ymin % (observed) (Rh41 cell line; Rh41): 6.63%
- EFS activity ([12]; 1 mg/kg IP): Int (Intermediate activity = criteria (a) and (b) above, but not having a net reduction in median tumor volume for treated animals at the end of the study)
- Response activity ([12]; 1 mg/kg IP): Int (intermediate activity by a score of ≥2 but <6)
- T/C volume activity ([12]; 1 mg/kg IP): Low (Low activity = T/C >0.45)
- EFS T/C [12, 16]: >3.2
- Median final RTV (CD45%) [12, 16]: 1.8
- Tumor volume T/C ([12]; 1 mg/kg IP, Day 21 or earlier): 0.76
- IC50 (Rh18 cell line; Homo sapiens, Rh18, 96 h, read-out: rIC50): 0.83 nM
- Panel rIC50/Line rIC50 (Rh18 cell line; Rh18): 0.33
- Relative in/out% (Rh18 cell line; Rh18): −53%
- Ymin % (observed) (Rh18 cell line; Rh18): 20.92%
- IC50 (CHLA-10 cell line; 96 h, read-out: rIC50): 0.11 nM
- Panel rIC50/Line rIC50 (CHLA-10 cell line; CHLA-10): 2.58
- Relative in/out% (CHLA-10 cell line; CHLA-10): −28%
- Ymin % (observed) (CHLA-10 cell line; CHLA-10): 4.54%
- EFS activity ([13]; 1 mg/kg IP): Int (Intermediate activity = criteria (a) and (b) above, but not having a net reduction in median tumor volume for treated animals at the end of the study)
- Response activity ([13]; 1 mg/kg IP): High (A high level of activity is indicated by a score of 6 or more)
- T/C volume activity ([13]; 1 mg/kg IP): High (High activity = T/C ≤0.15)
- EFS T/C [13, 16]: >7.1
- Median final RTV (CD45%) [13, 16]: 3.8
- Tumor volume T/C ([13]; 1 mg/kg IP, Day 21 or earlier): 0.07
- EFS activity ([14]; 1 mg/kg IP): High (High activity requires: (a) an EFS T/C >2; (b) a significant difference in EFS distributions, and (c) a net reduction in median tumor volume for animals in the treated group at the end of treatment as compared to at treatment initiation)
- Response activity ([14]; 1 mg/kg IP): High (A high level of activity is indicated by a score of 6 or more)
- T/C volume activity ([14]; 1 mg/kg IP): Int (Intermediate activity = T/C ≤0.45 but >0.15)
- EFS T/C [14, 16]: >2.7
- Median final RTV (CD45%) [14, 16]: 0.2
- Tumor volume T/C ([14]; 1 mg/kg IP, Day 21 or earlier): 0.24
